One assay concerns the target ALR1 (Bos taurus, UniProt Q3ZCJ2). Put plainly: ALR1 in vitro enzyme inhibition assay. The format is biochemical, calf. The essentials: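 Enzyme in sodium phosphate buffer pH 6.2, preincubated 10 min at 32 °C with test compound and substrate, without NADPH. Reaction started with NADPH and followed for 5 min. Absorbance read before and after cofactor addition gives % inhibition. Compound dissolved in DMSO and diluted in water to 0.1% DMSO in assay. Valproic acid is the standard. IC50 from nonlinear regression of log concentration vs remaining activity.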

For assay [1], the system named is advanced glycation end products (AGEs). Put plainly: Bovine serum albumin glycation. The format is biochemical. Conditions: BSA 1 mg mL–1, 0.5 M glucose, test compound (1 mM), pH 7.4, 50 °C, 4 days; AG positive control 100 μM. In a few lines:
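BSA and glucose were incubated in 0.1 M PBS, in the dark, with or without test compound. AGE fluorescence was read at excitation 350 nm and emission 460 nm. Percent inhibition was calculated from the glucose-dependent fluorescence increase (BSA ± glucose), compared with the BSA + glucose signal with or without test compound. A vehicle served as the negative control. Values are mean ± S.E.M. of three independent incubations, with Student t-test vs aminoguanidine.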

Assay [2] can be described thus: DPPH free-radical scavenging. Conditions: DPPH 0.025 mg mL–1 in methanol, 100 μM test compound, 517 nm. The essentials:
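Test compound mixed with methanolic DPPH and read spectrophotometrically. Percent scavenging is calculated from absorbance of sample relative to control. Ascorbic acid is the positive control.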
(The DPPH test is a chemical assay of radical scavenging.)

A further assay concerns the target ALR2 (Homo sapiens, UniProt P15121). Put plainly: ALR2 in vitro enzyme inhibition assay. The format is biochemical. Particulars: for selectivity of inhibition, ALR2 versus ALR1 (in words): judged from ALR1 and ALR2 in vitro inhibition data.

ALR1, sequence (Q3ZCJ2 whole entry): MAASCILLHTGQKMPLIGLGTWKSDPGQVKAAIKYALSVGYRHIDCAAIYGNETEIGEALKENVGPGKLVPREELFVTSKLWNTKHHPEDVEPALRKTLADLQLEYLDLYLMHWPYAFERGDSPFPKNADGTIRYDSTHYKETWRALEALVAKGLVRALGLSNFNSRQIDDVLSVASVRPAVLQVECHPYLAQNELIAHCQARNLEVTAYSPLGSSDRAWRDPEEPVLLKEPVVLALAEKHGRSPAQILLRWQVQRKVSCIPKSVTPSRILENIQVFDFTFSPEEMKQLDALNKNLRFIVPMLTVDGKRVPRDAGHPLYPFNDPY

As a reminder, the IC50 is the concentration that inhibits the measured activity by half. High values mean weaker potency in that assay, low ones greater potency in that assay. On ALR1, `Cc1ccc(O)c(C=NNC(=S)Nc2ccccc2)c1` [3a, 2-(2-Hydroxy-5-methylbenzylidene)-N-phenylhydrazinecarbothioamide] had an IC50 of 5.13 ± 0.037 µM. Further, the “% inhibition of AGEs (advanced glycation end-product formation)” value (“% inhibition of AGEs” for short) in assay [1] was 59.12%. The “% FRSA (percent free-radical scavenging activity)” value in assay [2] is reported as 56.78%. Besides, on ALR2, the half-maximal inhibitory concentration (IC50) came out at 4.99 ± 0.035 µM; the “selectivity of inhibition, ALR2 versus ALR1 (in words)” value (shortened to “selectivity of inhibition”) was “strong but nonselective inhibition of ALR1 and ALR2”.

As to `Cc1ccc(NC(=S)NN=Cc2cc(C)ccc2O)c(C)c1` [3b, N-(2,4-Dimethylphenyl)-2-(2-hydroxy-5-methylbenzylidene)hydrazinecarbothioamide], the “% inhibition of AGEs” value in assay [1] is 50.78%. For the same compound, in assay [2], the “% FRSA (percent free-radical scavenging activity)” value was 63.24%. Besides, on ALR2, the IC50 is 2.55 ± 0.021 µM; the “selectivity of inhibition” value is “strong and selective inhibition of ALR2”.

Take `COc1cccc(NC(=S)NN=Cc2cc(C)ccc2O)c1` [3c, 2-(2-Hydroxy-5-methylbenzylidene)-N-(3-methoxyphenyl)hydrazinecarbothioamide]: the “% inhibition of AGEs” value in assay [1] came to 66.40%. For the same compound, the “% FRSA (percent free-radical scavenging activity)” value in assay [2] came out at 65.67%. On ALR2, 1.42 ± 0.024 µM corresponded to half-maximal inhibition (IC50); the “selectivity of inhibition” value is “strong and selective inhibition of ALR2”.

For `Cc1ccc(O)c(C=NNC(=S)NCc2ccc(Cl)cc2)c1` [3d, N-(4-Chlorobenzyl)-2-(2-hydroxy-5-methylbenzylidene)hydrazinecarbothioamide], the “% inhibition of AGEs” value in assay [1] is on record as 62.81%. The “% FRSA (percent free-radical scavenging activity)” value in assay [2] is recorded as 61.34%.

Turning to `Cc1ccc(O)c(C=NNC(=S)NCc2ccccc2)c1` [3e, N-Benzyl-2-(2-hydroxy-5-methylbenzylidene)hydrazinecarbothioamide], the “% inhibition of AGEs” value in assay [1] was 56.73%. Besides, in assay [2], the “% FRSA (percent free-radical scavenging activity)” value came to 65.66%.

Regarding `Cc1ccc(O)c(C=NNC(=S)NC2CCCCC2)c1` [3f, N-Cyclohexyl-2-(2-hydroxy-5-methylbenzylidene)hydrazinecarbothioamide], the “% inhibition of AGEs” value in assay [1] is 59.86%. In assay [2], the “% FRSA (percent free-radical scavenging activity)” value is listed as 57.84%.

Take `Cc1ccc(O)c(C=NNC(=S)Nc2ccc(Br)cc2)c1` [3g, N-(4-Bromophenyl)-2-(2-hydroxy-5-methylbenzylidene)hydrazinecarbothioamide]: the “% inhibition of AGEs” value in assay [1] turned out to be 51.33%. For the same compound, the “% FRSA (percent free-radical scavenging activity)” value in assay [2] was determined as 53.56%. Besides, at ALR2, the IC50 came to 8.37 ± 0.062 µM; the “selectivity of inhibition” value was “strong and selective inhibition of ALR2”.

On to `Cc1ccc(NC(=S)NN=Cc2cc(C)ccc2O)cc1` [3h, 2-(2-Hydroxy-5-methylbenzylidene)-N-(p-tolyl)hydrazinecarbothioamide], for which the IC50 at ALR1 was found to be 15.8 ± 0.027 µM; against ALR2, 3.8 ± 0.072 µM. Moreover, in assay [2], the “% FRSA (percent free-radical scavenging activity)” value was 64.94%. The “selectivity of inhibition” value at ALR2 is “strong but nonselective inhibition of ALR1 and ALR2”.

In the case of `Cc1ccc(O)c(C=NNC(=S)Nc2c(C)cccc2C)c1` [3i, N-(2,6-Dimethylphenyl)-2-(2-hydroxy-5-methylbenzylidene)hydrazinecarbothioamide], the half-maximal inhibitory concentration (IC50) was 2.14 ± 0.031 µM against ALR1 and 2.06 ± 0.057 µM at ALR2. Further, the “% inhibition of AGEs” value in assay [1] came to 64.41%. The “% FRSA (percent free-radical scavenging activity)” value in assay [2] worked out at 71.34%. Also, at ALR2, the “selectivity of inhibition” value was “strong but nonselective inhibition of ALR1 and ALR2”.

With `Cc1ccc(O)c(C=NNC(=S)Nc2ccc(F)cc2F)c1` [3j, N-(2,4-Difluorophenyl)-2-(2-hydroxy-5-methylbenzylidene)hydrazinecarbothioamide], in assay [1], the “% inhibition of AGEs” value is listed as 61.60%. Further, the “% FRSA (percent free-radical scavenging activity)” value in assay [2] worked out at 66.57%. In addition, on ALR2, half-maximal inhibition (IC50) required 4.95 ± 0.066 µM; the “selectivity of inhibition” value is “strong and selective inhibition of ALR2”.

In the case of `Cc1ccc(O)c(C=NNC(=S)Nc2cccc(F)c2)c1` [3k, N-(3-Fluorophenyl)-2-(2-hydroxy-5-methylbenzylidene)hydrazinecarbothioamide], the “% FRSA (percent free-radical scavenging activity)” value in assay [2] is given as 53.88%. Further, at ALR2, half-maximal inhibition (IC50) required 14.03 ± 0.047 µM; the “selectivity of inhibition” value is “strong and selective inhibition of ALR2”.

With `Cc1ccc(O)c(C=NNC(=S)Nc2ccc(Cl)cc2)c1` [3l, N-(4-Chlorophenyl)-2-(2-hydroxy-5-methylbenzylidene)hydrazinecarbothioamide], the “% inhibition of AGEs” value in assay [1] is recorded as 56.61%. In addition, the “% FRSA (percent free-radical scavenging activity)” value in assay [2] turned out to be 62.44%. In addition, on ALR2, the IC50 was determined as 3.8 ± 0.027 µM; the “selectivity of inhibition” value is “strong and selective inhibition of ALR2”.

In the case of `Cc1ccc(O)c(C=NNC(=S)Nc2ccccc2C)c1` [3m, 2-(2-Hydroxy-5-methylbenzylidene)-N-(o-tolyl)hydrazinecarbothioamide], on ALR1, it took 4.57 ± 0.076 µM to reach half-maximal inhibition (IC50). Besides, in assay [1], the “% inhibition of AGEs” value was found to be 53.08%. Besides, in assay [2], the “% FRSA (percent free-radical scavenging activity)” value came out at 63.87%. Besides, on ALR2, half-maximal inhibition (IC50) required 1.96 ± 0.029 µM; the “selectivity of inhibition” value is “strong but nonselective inhibition of ALR1 and ALR2”.

For `Cc1ccc(O)c(C=NNC(=S)Nc2ccc(C(C)C)cc2)c1` [3n, 2-(2-Hydroxy-5-methylbenzylidene)-N-(4-isopropylphenyl)hydrazinecarbothioamide], in assay [1], the “% inhibition of AGEs” value is 68.66%. Further, the “% FRSA (percent free-radical scavenging activity)” value in assay [2] came to 55.93%. Besides, at ALR2, the IC50 came out at 3.11 ± 0.038 µM; the “selectivity of inhibition” value was “strong and selective inhibition of ALR2”.

As for `Cc1ccc(O)c(C=NNC(=S)NCCc2ccccc2)c1` [3o, 2-(2-Hydroxy-5-methylbenzylidene)-N-phenethylhydrazinecarbothioamide], in assay [2], the “% FRSA (percent free-radical scavenging activity)” value is on record as 68.56%. Further, on ALR2, the IC50 is 12.15 ± 0.083 µM; the “selectivity of inhibition” value is “strong and selective inhibition of ALR2”.

Take `Cc1ccc(O)c(C=NNC(=S)Nc2ccc(N(C)C)cc2)c1` [3p, N-(4-(Dimethylamino)phenyl)-2-(2-hydroxy-5-methylbenzylidene)hydrazinecarbothioamide]: the “% inhibition of AGEs” value in assay [1] worked out at 64.81%. The “% FRSA (percent free-radical scavenging activity)” value in assay [2] was 71.53%. Also, at ALR2, half-maximal inhibition (IC50) was put at 10.67 ± 0.064 µM; the “selectivity of inhibition” value is “strong and selective inhibition of ALR2”.

Consider `N=C(N)NN` [6-AG, 6-Aminoguanidine, reference compound], for which, in assay [1], the “% inhibition of AGEs” value is listed as 79.34%.

For the origin of these results see publication PMC9352332 (ACS Omega, 2022).
